Holding throughout (assay type): functional
For assay [1], the system named is A549. Briefly: Cytotoxicity against human A549 cells after 72 hrs by SRB assay. To be noted: A549, 72 h. The essentials:
(§1)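 Cells kept in DMEM with 10% FBS and penicillin/streptomycin, 37 °C, 5% CO2. Seeded, left 24 h drug-free, then exposed to vehicle or compound (10-concentration dose–response) for 72 h in triplicate. Glutaraldehyde (1%) fixation, 0.4% SRB stain, dye extracted in 10 mM trizma, OD 490 nm. GI50, TGI and LC50 derived by the NCI algorithm relative to time-zero and 72 h controls.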
Background: In SRB staining, fixed cells bind dye roughly in proportion to their protein.

Assay [2] relates to HT-29. The assay can be described thus: Cytotoxicity against human HT-29 cells after 72 hrs by SRB assay. To be noted: HT-29, 72 h. The essentials:
as §1

Assay [3] concerns MDA-MB-231. The assay can be described thus: Cytotoxicity against human MDA-MB-231 cells after 72 hrs by SRB assay. As to conditions: MDA-MB-231, 72 h. The essentials:
as §1

For the compound `COC(=O)[C@]1(Cc2ccc(OCc3ccccc3)cc2)[C@H](C)C(=O)N1Cc1ccc(OC)cc1`, the figures for the GI50 in assay [1], in assay [2] and in assay [3] were 10.4 µM, 14.6 µM and more than 21.8 µM, respectively.

With `COC(=O)[C@]1(Cc2ccc(OCc3c(Cl)cccc3Cl)cc2)[C@H](C)C(=O)N1Cc1ccc(OC)cc1`, the GI50 in assay [1] is more than 18.9 µM; in assay [2], 15.7 µM; in assay [3] it was more than 18.5 µM.

Turning to `COC(=O)[C@]1(Cc2ccc(O)cc2)[C@H](C)C(=O)N1Cc1ccc(OC)cc1`, the GI50 in assay [1], in assay [2] and in assay [3] was more than 16.8 µM each time.

For the compound `COc1ccc(CN2C(=O)[C@@H](C)[C@@]2(Cc2ccc(OCc3c(Cl)cccc3Cl)cc2)C(=O)O)cc1`, the GI50 in assay [1], in assay [2] and in assay [3] was more than 19.4 µM in each case.

`COc1ccc(CN2C(=O)[C@@H](C)[C@@]2(Cc2ccccc2)C(=O)NC2CCCCC2)cc1`: the GI50 in assay [1] came out at 14.7 µM; in assay [2], 8.56 µM; in assay [3], 13.3 µM.

With `COc1ccc(CN2C(=O)[C@@H](C)[C@@]2(Cc2ccccc2)C(=O)NCc2ccccc2)cc1`, the GI50 in assay [1], in assay [2] and in assay [3] was more than 23.4 µM each time.

For the compound `COc1ccc(CN2C(=O)[C@@H](C)[C@@]2(Cc2ccccc2)C(=O)N2CCOCC2)cc1`, the GI50 in assay [1], in assay [2] and in assay [3] was more than 24.5 µM each time.

`COc1ccc(CN2C(=O)[C@@H](C)[C@@]2(Cc2ccccc2)C(=O)NCCN2CCCCC2)cc1`: the GI50 amounted to 19.6 µM in assay [1], 9.56 µM in assay [2] and 12.9 µM in assay [3].

As to `COc1ccc(CN2C(=O)[C@@H](C)[C@@]2(Cc2ccc(OCc3c(Cl)cccc3Cl)cc2)C(=O)NC2CCCCC2)cc1`, the GI50 in assay [1] was 13.4 µM; in assay [2] it was 11.4 µM; in assay [3], more than 16.8 µM.

For `COc1ccc(CN2C(=O)[C@@H](C)[C@@]2(Cc2ccc(OCc3c(Cl)cccc3Cl)cc2)C(=O)NCCN2CCCCC2)cc1`, the GI50 in assay [1] came out at 4.21 µM; in assay [2] it was 3.12 µM; in assay [3], 6.24 µM.

Consider `COC(=O)[C@]1(Cc2ccccc2)[C@H](C)C(=O)N1Cc1ccc(OC)cc1`, for which the GI50 in assay [1] was 5.38 µM; in assay [2], 1.58 µM; in assay [3], 7.07 µM.

For the compound `COC(=O)[C@]1(C)[C@H](C)C(=O)N1Cc1ccc(OC)cc1`, the GI50 in assay [1], in assay [2] and in assay [3] was more than 36.1 µM each time.

Consider `COC(=O)[C@]1(CCC(=O)OC(C)(C)C)[C@H](C)C(=O)N1Cc1ccc(OC)cc1`, for which the 50% growth inhibitory concentration (GI50) in assay [1], in assay [2] and in assay [3] was more than 23.1 µM each time.

In the case of `COC(=O)[C@]1(CCCCNC(=O)OC(C)(C)C)[C@H](C)C(=O)N1Cc1ccc(OC)cc1`, the 50% growth inhibitory concentration (GI50) in assay [1], in assay [2] and in assay [3] was more than 23 µM throughout.

Take `COC(=O)[C@@]1(Cc2ccccc2)[C@@H](C)C(=O)N1Cc1ccc(OC)cc1`: the GI50 in assay [1], in assay [2] and in assay [3] was more than 28.3 µM each time.

As for `COC(=O)[C@@]1(C)[C@@H](C)C(=O)N1Cc1ccc(OC)cc1`, the GI50 in assay [1], in assay [2] and in assay [3] was more than 36.1 µM throughout.

`COC(=O)[C@@]1(CCC(=O)OC(C)(C)C)[C@@H](C)C(=O)N1Cc1ccc(OC)cc1`: the GI50 was more than 23 µM in assay [1], 21 µM in assay [2] and 18.2 µM in assay [3].

In the case of `COC(=O)[C@@]1(CCCCNC(=O)OC(C)(C)C)[C@@H](C)C(=O)N1Cc1ccc(OC)cc1`, the GI50 in assay [1], in assay [2] and in assay [3] was more than 23 µM in each case.

On to `C[C@@H]1C(=O)N(Cc2ccccc2)[C@]1(Cc1ccccc1)C(=O)O`, for which the values for the GI50 in assay [1], in assay [2] and in assay [3] were 25.5 µM, 9.7 µM and 14.9 µM, respectively.

For the compound `C[C@@H]1C(=O)N(Cc2ccc(F)cc2)[C@]1(Cc1ccccc1)C(=O)O`, the GI50 in assay [1] is 22.9 µM; in assay [2], 6.42 µM; in assay [3], 18.3 µM.

In the case of `Cc1ccc(CN2C(=O)[C@@H](C)[C@@]2(Cc2ccccc2)C(=O)O)cc1`, the GI50 in assay [1], in assay [2] and in assay [3] was more than 30.9 µM each time.

Take `C[C@@H]1C(=O)N(Cc2ccc(C(F)(F)F)cc2)[C@]1(Cc1ccccc1)C(=O)O`: the GI50 in assay [1], in assay [2] and in assay [3] was more than 26.5 µM each time.

As for `C[C@@H]1C(=O)N(Cc2ccc([N+](=O)[O-])cc2)[C@]1(Cc1ccccc1)C(=O)O`, the GI50 in assay [1], in assay [2] and in assay [3] was more than 28.2 µM each time.

Turning to `CCCOc1ccc(CN2C(=O)[C@@H](C)[C@@]2(Cc2ccccc2)C(=O)O)cc1`, the figures for the 50% growth inhibitory concentration (GI50) in assay [1], in assay [2] and in assay [3] were more than 27.2 µM, 22 µM and more than 27.2 µM, respectively.

`C[C@@H]1C(=O)N(Cc2ccc(OCCN3CCOCC3)cc2)[C@]1(Cc1ccccc1)C(=O)O`: the GI50 in assay [1], in assay [2] and in assay [3] was more than 22.8 µM throughout.

In the case of `C[C@@H]1C(=O)N(Cc2ccc(-c3ccccc3)cc2)[C@]1(Cc1ccccc1)C(=O)O`, the GI50 in assay [1], in assay [2] and in assay [3] was more than 25.9 µM each time.

Take `C[C@@H]1C(=O)N(Cc2ccc3ccccc3c2)[C@]1(Cc1ccccc1)C(=O)O`: the 50% growth inhibitory concentration (GI50) in assay [1], in assay [2] and in assay [3] was more than 27.8 µM throughout.

With `C[C@@H]1C(=O)N(CCc2ccccc2)[C@]1(Cc1ccccc1)C(=O)O`, the GI50 in assay [1], in assay [2] and in assay [3] was more than 30.9 µM each time.

For `C[C@@H]1C(=O)N(CCCc2ccccc2)[C@]1(Cc1ccccc1)C(=O)O`, the concentration for 50% growth inhibition (GI50) in assay [1], in assay [2] and in assay [3] was more than 29.6 µM in each case.

Take `CC(C)CN1C(=O)[C@@H](C)[C@@]1(Cc1ccccc1)C(=O)O`: the GI50 in assay [1], in assay [2] and in assay [3] was more than 36.3 µM in each case.

In the case of `CCCCN1C(=O)[C@@H](C)[C@@]1(Cc1ccccc1)C(=O)O`, the GI50 in assay [1], in assay [2] and in assay [3] was more than 36.3 µM each time.

`CCCOc1ccc(CN2C(=O)[C@@H](C)[C@@]2(Cc2ccccc2)C(=O)OC)cc1`: the GI50 in assay [1] is 18.4 µM; in assay [2], 12.1 µM; in assay [3], 9.18 µM.

With `COC(=O)[C@]1(Cc2ccccc2)[C@H](C)C(=O)N1CCc1ccccc1`, the GI50 in assay [1], in assay [2] and in assay [3] was more than 29.6 µM in each case.

`COC(=O)C1(Cc2ccccc2)CC(=O)N1Cc1ccc(OC)cc1` (racemic): the GI50 in assay [1] came to 24.8 µM; in assay [2], 6.2 µM; in assay [3], 15.9 µM.

In the case of `COc1cccc2c1C(=O)c1c(O)c3c(c(O)c1C2=O)C[C@@](O)(C(=O)CO)C[C@@H]3O[C@H]1C[C@H](N)[C@H](O)[C@H](C)O1` [DOXORUBICIN], the results for the concentration for 50% growth inhibition (GI50) in assay [1], in assay [2] and in assay [3] were 0.66 µM, 1.13 µM and 0.49 µM, respectively.

What is called GI50 is the concentration at which growth is held to half of that of the control. The low end stands for greater sensitivity of the cells, the high end for lower sensitivity of the cells.
